This is an account of results in ChEMBL document CHEMBL3627612, “Hirsutinolide Series Inhibit Stat3 Activity, Alter GCN1, MAP1B, Hsp105, G6PD, Vimentin, TrxR1, and Importin α-2 Expression, and Induce Antitumor Effects against Human Glioma” (J Med Chem, 2015).

The source made the active and inactive calls. The rule behind the calls is not given here.

A short description of data set [1]: Decrease in TrxR1 expression in human U251MG cells at 5 uM for 2 hrs by immunoblot analysis. Type of data set: functional, cell-based. To be noted: U-251. For orientation: In western blotting, separated proteins are transferred to a membrane and probed.
Data set [2] is described as follows: Decrease in vimentin expression in human U373MG cells at 5 uM for 2 hrs by immunoblot analysis. In kind it is functional, cell-based. To be noted: U-373MG ATCC.
For data set [3], the system named is U-251. Kind of data set: Antimitotic activity in human U251MG cells assessed as defect in sister chromatid segragation at 8 uM after 15 hrs confocal microscopic analysis. In kind it is functional, cell-based. A digest of the protocol:
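U251MG on coverslips synchronized by double thymidine block (2 mM), released 9 h, treated 15 h (8 μM; paclitaxel 100 nM). Fixed 4% paraformaldehyde, digitonin-permeabilized, BSA-blocked, stained for β-tubulin and MAP1B with DAPI counterstain; chromatid structure and segregation scored by confocal microscopy.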

For data set [4], the system named is U-251. In words: Antiproliferative activity against human U251MG cells at 5 uM for 24 hrs by BrdU incorporation assay. Type of data set: functional, cell-based. A digest of the protocol: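 U251MG on glass coverslips treated with DMSO or 5 μM compound for 3–24 h; 10 μM BrdU added during the last 2 h. Cells fixed in 4% paraformaldehyde, stained with anti-BrdU antibody, DAPI counterstained, imaged by fluorescence microscopy and counted.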
(In general: Uptake of a labelled nucleoside into DNA is a usual measure of proliferation.)

Data set [5] has as its system Mus musculus. Kind of data set: Toxicity in mouse xenografted with U251MG cells assessed as activity at 2 mg/kg three times a week for 33 days administered via oral gavage. Type of data set: organism-based, U-251. To be noted: in vivo, 792 h. The essentials: (§1)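 Four-week-old female athymic nude mice, injected subcutaneously in the left flank with 7.3×10^6 U251MG cells in PBS/matrigel (1:1). Tumors of 170–250 mm^3 formed by day 20, and groups were matched for mean size. Dosing was 2 mg/kg by oral gavage, three times weekly for 33 days, with 1% DMSO vehicle. Animals were monitored daily and weighed every 3 days.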

Data set [6] relates to Mus musculus. Kind of data set: Toxicity in mouse xenografted with U251MG cells assessed as lethargy at 2 mg/kg three times a week for 33 days administered via oral gavage. In kind it is organism-based, U-251. To be noted: in vivo, 792 h. A digest of the protocol:
as §1

For data set [7], the target named is T1, Signal transducer and activator of transcription 1 (Mus musculus) (UniProt P42225).
T1 sequence (whole entry): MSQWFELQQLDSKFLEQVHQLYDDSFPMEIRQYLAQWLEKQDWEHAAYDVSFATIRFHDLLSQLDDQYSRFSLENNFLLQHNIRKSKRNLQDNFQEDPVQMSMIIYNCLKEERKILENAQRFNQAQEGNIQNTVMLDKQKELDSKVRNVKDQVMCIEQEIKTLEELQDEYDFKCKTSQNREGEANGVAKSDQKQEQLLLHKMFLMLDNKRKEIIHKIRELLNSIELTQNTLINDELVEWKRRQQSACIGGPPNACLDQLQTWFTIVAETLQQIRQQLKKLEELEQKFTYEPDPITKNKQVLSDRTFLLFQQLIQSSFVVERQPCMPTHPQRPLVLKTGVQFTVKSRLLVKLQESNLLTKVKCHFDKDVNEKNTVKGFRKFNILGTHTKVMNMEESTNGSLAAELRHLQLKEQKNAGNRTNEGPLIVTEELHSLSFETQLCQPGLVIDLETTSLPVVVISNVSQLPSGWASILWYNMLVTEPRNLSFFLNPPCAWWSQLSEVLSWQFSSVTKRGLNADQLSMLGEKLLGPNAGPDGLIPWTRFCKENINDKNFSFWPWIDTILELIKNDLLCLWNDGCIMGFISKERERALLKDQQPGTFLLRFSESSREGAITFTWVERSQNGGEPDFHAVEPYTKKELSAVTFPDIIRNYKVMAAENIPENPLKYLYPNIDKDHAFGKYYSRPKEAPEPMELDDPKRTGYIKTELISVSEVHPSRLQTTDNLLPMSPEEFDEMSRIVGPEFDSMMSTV
Kind of data set: Modulation of EGF-induced Stat1 phosphorylation in mouse NIH3T3 cells expressing human EGFR at 5 uM preincubated for 3 hrs followed by stimulation with 1 ug/ml EGF for 12 mins by immunoblot analysis. In kind it is cell-based. A digest of the protocol: (§2)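 Whole-cell lysates of equal total protein from NIH3T3/hEGFR fibroblasts, pretreated with or without 5 μM compound (control 0.025% DMSO) for 3 h, then stimulated with 1 μg/ml EGF for 12 min. SDS-PAGE immunoblotting for pStat1/Stat1 and pStat5/Stat5 with β-actin or GAPDH loading controls. Representative of 2–4 independent determinations.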

Data set [8] can be described thus: Decrease in G6PD expression in human U373MG cells at 5 uM for 2 hrs by immunoblot analysis. In kind it is functional, cell-based. To be noted: U-373MG ATCC.
For data set [9], the target named is Heat shock protein 105 kDa (Homo sapiens) (UniProt Q92598). Kind of data set: Decrease in Hsp105 expression in human U251MG cells at 5 uM for 2 hrs by immunoblot analysis. In kind it is functional, cell-based. The following applies: U-251.
The target of data set [10] is Signal transducer and activator of transcription 3 (Mus musculus) (UniProt P42227). In words: Inhibition of Stat3 dimer DNA binding activity in mouse NIH3T3/vSrc nuclear extract at 5 uM preincubated for 30 mins followed by addition of radiolabeled probe hSIE for 30 mins by EMSA.
In data set [11] the test system is U-251. Kind of data set: Effect on SOCS3 expression in human U251MG cells at 5 uM after 0.5 to 24 hrs by immunoblot analysis. In kind it is functional, cell-based. The essentials:
(§3)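 U251MG cells treated with 5 μM compound for 0–24 h; whole-cell lysates of equal total protein immunoblotted. Controls were 0.025% DMSO-treated cells. Representative of 2–4 independent determinations.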

Data set [12] deals with T2, Signal transducer and activator of transcription 3 (Homo sapiens, UniProt P40763). Kind of data set: Binding affinity to Stat3 (unknown origin) by NMR analysis.
The subject of data set [13] is U-251. In words: Antitumor activity against human U251MG cells xenografted in mouse assessed as decrease in pStat3 level in tumor at 2 mg/kg three times a week for 33 days administered via oral gavage by immunoblot analysis. In kind it is functional, organism-based. A digest of the protocol:
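Female athymic nude mice, 4 weeks old, given subcutaneous flank injections of 7.3×10^6 U251MG cells in PBS/matrigel; dosing began at 170–250 mm3 tumors (day 20). Oral gavage 2 mg/kg, vehicle 1% DMSO, for 33 days. Caliper volumes V = 0.52×a²×b, compared with vehicle by paired t test; tumor lysates immunoblotted for pStat3, Stat3, GAPDH.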
In general terms: A xenograft is tissue or cells of one species grown in another, often human tumour cells in immunodeficient mice.

Data set [14] addresses T2, Signal transducer and activator of transcription 3. Kind of data set: Inhibition of orthovandate-induced Stat3 phosphorylation in human U251MG cells at 5 uM for 3 hrs by immunoblot analysis in presence of 10 to 300 uM orthovandate. In kind it is cell-based. To be noted: U-251. The essentials:
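U251MG cells treated with 5 μM compound for 3 h without or with 10–300 μM Na3VO4. Whole-cell lysates of equal total protein immunoblotted for pStat3 and Stat3. Controls were 0.025% DMSO. Representative of 2–4 determinations.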

In a further data set the test system is NIH3T3. In words: Modulation of EGF-induced Stat5 phosphorylation in mouse NIH3T3 cells expressing human EGFR at 5 uM preincubated for 3 hrs followed by stimulation with 1 ug/ml EGF for 12 mins by immunoblot analysis. In kind it is cell-based. A digest of the protocol: as §2
Data set [15] deals with U-251. In words: Effect on PTP1B expression in human U251MG cells at 5 uM after 0.5 to 24 hrs by immunoblot analysis. In kind it is functional, cell-based. The essentials:
as §3

Data set [16] is described as follows: Antiproliferative activity against human U251MG cells for 72 hrs by cyquant assay. In kind it is functional, cell-based. To be noted: U-251, 72 h. A digest of the protocol:
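CyQuant proliferation assay after 72 h compound exposure of cultured cells; relative viability normalized to DMSO-treated control; IC50 values derived. Glioma lines grown in RPMI or DMEM with 10% FBS and 1% nonessential amino acids.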

T2 sequence (P40763 whole entry): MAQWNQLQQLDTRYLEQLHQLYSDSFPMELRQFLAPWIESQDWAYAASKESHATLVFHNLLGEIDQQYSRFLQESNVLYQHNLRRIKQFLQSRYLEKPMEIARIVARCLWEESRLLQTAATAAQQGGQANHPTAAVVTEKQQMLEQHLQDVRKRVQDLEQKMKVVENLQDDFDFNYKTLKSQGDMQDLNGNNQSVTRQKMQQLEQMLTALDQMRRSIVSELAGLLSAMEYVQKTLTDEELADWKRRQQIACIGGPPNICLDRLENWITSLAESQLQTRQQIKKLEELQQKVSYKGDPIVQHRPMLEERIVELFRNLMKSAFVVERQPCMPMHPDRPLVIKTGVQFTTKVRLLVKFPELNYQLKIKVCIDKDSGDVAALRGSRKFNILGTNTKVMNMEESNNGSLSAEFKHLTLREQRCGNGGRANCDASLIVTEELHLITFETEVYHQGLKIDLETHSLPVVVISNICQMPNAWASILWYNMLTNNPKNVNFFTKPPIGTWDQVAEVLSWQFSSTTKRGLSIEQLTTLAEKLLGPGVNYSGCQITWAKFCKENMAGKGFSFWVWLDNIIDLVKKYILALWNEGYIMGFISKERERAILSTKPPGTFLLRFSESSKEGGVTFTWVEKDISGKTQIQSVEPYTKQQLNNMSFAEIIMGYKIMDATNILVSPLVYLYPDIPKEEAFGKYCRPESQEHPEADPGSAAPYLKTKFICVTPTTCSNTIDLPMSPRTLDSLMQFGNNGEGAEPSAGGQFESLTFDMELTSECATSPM
Chain of Signal transducer and activator of transcription 3 (Mus musculus) (P42227 whole entry): as the sequence (P40763 whole entry) above, with E760D counted along it
Chain of Heat shock protein 105 kDa (Homo sapiens) (Q92598 whole entry): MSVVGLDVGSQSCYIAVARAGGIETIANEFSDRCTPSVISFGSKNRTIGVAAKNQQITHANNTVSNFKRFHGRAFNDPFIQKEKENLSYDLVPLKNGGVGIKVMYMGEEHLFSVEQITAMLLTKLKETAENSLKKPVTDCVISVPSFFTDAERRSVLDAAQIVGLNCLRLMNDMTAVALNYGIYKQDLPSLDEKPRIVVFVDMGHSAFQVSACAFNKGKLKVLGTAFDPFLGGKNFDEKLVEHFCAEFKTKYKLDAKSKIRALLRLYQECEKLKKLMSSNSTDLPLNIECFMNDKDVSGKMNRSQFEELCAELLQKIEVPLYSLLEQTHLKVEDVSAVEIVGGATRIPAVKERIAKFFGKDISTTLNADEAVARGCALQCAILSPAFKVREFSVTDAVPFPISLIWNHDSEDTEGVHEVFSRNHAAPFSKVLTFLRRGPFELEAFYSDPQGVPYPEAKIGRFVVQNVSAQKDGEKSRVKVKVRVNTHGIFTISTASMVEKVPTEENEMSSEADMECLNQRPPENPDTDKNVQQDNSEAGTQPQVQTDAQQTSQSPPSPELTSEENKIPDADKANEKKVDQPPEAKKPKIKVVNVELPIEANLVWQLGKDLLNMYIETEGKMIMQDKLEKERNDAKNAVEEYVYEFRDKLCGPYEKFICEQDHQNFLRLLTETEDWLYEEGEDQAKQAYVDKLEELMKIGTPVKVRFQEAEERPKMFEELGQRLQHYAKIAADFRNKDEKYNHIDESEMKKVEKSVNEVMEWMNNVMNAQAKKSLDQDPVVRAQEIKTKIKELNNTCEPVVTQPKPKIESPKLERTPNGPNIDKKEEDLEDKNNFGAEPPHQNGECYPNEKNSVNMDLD

`C/C=C(\C)C(=O)OCC1=C2/C(=C\[C@@]3(C)CC[C@](O)(O3)[C@H](C)C[C@@H]2O)OC1=O`: the inhibition result in [1], in data set [2], in data set [8], in data set [9], in data set [10] and in data set [14] was “Active” in each case. Further, the outcome with U-251 [3], with U-251 [4] and in the data set with U-251 [13] was Active. Further, the results for the Activity entry (with Mus musculus [5]; in the data set on Mus musculus [6]; in data set [12]) were “Non-toxic”, “Non-toxic” and “Dose-dependent effect”, respectively. Moreover, the inhibition entry (in [7]; in the data set with NIH3T3) was “inactive” each time. Besides, the outcome in the data set on U-251 [11] and in the data set with U-251 [15] was inactive.

As a reminder, the IC50 is the concentration at which inhibition is half-maximal. Turning to `C/C=C(\C)C(=O)O[C@H]1C[C@@H](C)[C@]2(O)CC[C@](C)(/C=C3/OC(=O)C(COC(C)=O)=C31)O2`, the inhibition entry in data set [1], in data set [2], in data set [8], in data set [9], in data set [10] and in data set [14] was “Active” in each case. The IC50 in [16] was 1700 nM. For the same compound, the outcome in the data set on U-251 [3], in the data set on U-251 [4] and with U-251 [13] was Active. The Activity entry with Mus musculus [5] is “Non-toxic”; in the data set with Mus musculus [6], “Non-toxic”; in [12], “Dose-dependent effect”. The inhibition result (in data set [7]; with NIH3T3) was “inactive” in each case. For the same compound, the result in the data set with U-251 [11] and in the data set on U-251 [15] was inactive.

For `C/C=C(\C)C(=O)O[C@H]1C[C@@H](C)[C@]2(OC)CC[C@](C)(/C=C3/OC(=O)C(COC(C)=O)=C31)O2`, half-maximal inhibition in data set [16] (IC50) required 3400 nM. In addition, the inhibition entry (in data set [7]; in the data set on NIH3T3) was “inactive” throughout. For the same compound, the inhibition result in data set [10] and in data set [14] was “Active” in each case. Moreover, the result in the data set with U-251 [11] and in the data set with U-251 [15] was inactive. Also, the Activity entry in data set [12] was “Dose-dependent effect”.
